Common to all, as to assay type: functional
The subject of test [1] is Mythimna separata. In words: In vivo insecticidal activity against pre-third-instar larval stage of Mythimna separata (Oriental armyworm) in corn leaves assessed as corrected mortality rate at 1 mg/ml treated for 3 secs before larval infestation measured after 36 days by leaf-dipping method. Particulars: 864 h. The essentials: (§1)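 Leaf-dip assay: fresh corn leaves dipped 3 s in 1 mg/mL compound in acetone, then air-dried; acetone-only leaves served as control. Groups of 10 pre-third-instar larvae per dish fed treated leaves, replaced when consumed. After 48 h all dishes switched to untreated fresh leaves until adult emergence. Held at 25 ± 2 °C, RH 65–80%, 12 h/12 h light/dark. Corrected mortality scored.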

Test [2] has as its system Mythimna separata. In words: In vivo insecticidal activity against pre-third-instar larval stage of Mythimna separata (Oriental armyworm) in corn leaves assessed as corrected mortality rate at 1 mg/ml treated for 3 secs before larval infestation measured after 12 days by leaf-dipping method. Conditions: 288 h. The essentials: as §1
Test [3] relates to Mythimna separata. As to the kind of experiment: In vivo insecticidal activity against pre-third-instar larval stage of Mythimna separata (Oriental armyworm) in corn leaves assessed as corrected mortality rate at 1 mg/ml treated for 3 secs before larval infestation measured after 24 days by leaf-dipping method. Particulars: 576 h. The essentials:
as §1

For orientation: mortality means the percentage killed. Regarding `COc1cc([C@@H]2c3cc4c(cc3C[C@H]3COC(=O)[C@@H]32)OCO4)cc(OC)c1OC(=O)c1cccnc1`, the mortality at 1000 µg/mL was determined as 62.9% with Mythimna separata [1], 3.5% with Mythimna separata [2] and 10.7% with Mythimna separata [3].

`COc1cc([C@@H]2c3cc4c(cc3C[C@H]3COC(=O)[C@@H]32)OCO4)cc(OC)c1OC(=O)c1ccc([N+](=O)[O-])cc1`: the mortality at 1000 µg/mL in the test on Mythimna separata [1] is 40.7%; in the test with Mythimna separata [2], 7.1%; in the test on Mythimna separata [3] it was 17.8%.

Regarding `COc1cc([C@@H]2c3cc4c(cc3C[C@H]3COC(=O)[C@@H]32)OCO4)cc(OC)c1OC(=O)c1ccncc1`, the values for the mortality at 1000 µg/mL with Mythimna separata [1], in the test on Mythimna separata [2] and with Mythimna separata [3] were 59.2%, 14.2% and 21.4%, respectively.

For `COc1cc([C@@H]2c3cc4c(cc3C[C@H]3COC(=O)[C@@H]32)OCO4)cc(OC)c1OC(=O)c1ccccc1`, the results for the mortality at 1000 µg/mL with Mythimna separata [1], with Mythimna separata [2] and with Mythimna separata [3] were 48.1%, 28.5% and 42.8%, respectively.

Consider `COc1cc([C@@H]2c3cc4c(cc3C[C@H]3COC(=O)[C@@H]32)OCO4)cc(OC)c1OC(=O)c1ccccc1Cl`, for which the mortality at 1000 µg/mL was determined as 37% in the test with Mythimna separata [1], 17.8% in the test on Mythimna separata [2] and 25% in the test on Mythimna separata [3].

As for `COc1ccc(C(=O)Oc2c(OC)cc([C@@H]3c4cc5c(cc4C[C@H]4COC(=O)[C@@H]43)OCO5)cc2OC)cc1`, the mortality at 1000 µg/mL with Mythimna separata [1] stood at 25.9%; in the test on Mythimna separata [2], 3.5%; in the test on Mythimna separata [3] it was 21.4%.

For `COc1cc([C@@H]2c3cc4c(cc3C[C@H]3COC(=O)[C@@H]32)OCO4)cc(OC)c1OC(=O)CCCc1c[nH]c2ccccc12`, the mortality at 1000 µg/mL in the test on Mythimna separata [1] was found to be 40.7%; with Mythimna separata [2], 10.7%; with Mythimna separata [3] it was 14.2%.

For `COc1cc([C@@H]2c3cc4c(cc3C[C@H]3COC(=O)[C@@H]32)OCO4)cc(OC)c1OC(=O)c1ccc(C)cc1`, the figures for the mortality at 1000 µg/mL in the test on Mythimna separata [1], in the test on Mythimna separata [2] and with Mythimna separata [3] were 33.3%, 7.1% and 17.8%, respectively.

`COc1cc([C@@H]2c3cc4c(cc3C[C@H]3COC(=O)[C@@H]32)OCO4)cc(OC)c1OC(=O)Cc1cccc2ccccc12`: the mortality at 1000 µg/mL was 37% in the test with Mythimna separata [1], 7.1% with Mythimna separata [2] and 17.8% in the test on Mythimna separata [3].

As to `COc1cc([C@@H]2c3cc4c(cc3C[C@H]3COC(=O)[C@@H]32)OCO4)cc(OC)c1OC(=O)c1cccc([N+](=O)[O-])c1`, the mortality at 1000 µg/mL is 51.8% with Mythimna separata [1], 3.5% in the test on Mythimna separata [2] and 14.2% in the test on Mythimna separata [3].

With `COc1cc([C@@H]2c3cc4c(cc3C[C@H]3COC(=O)[C@@H]32)OCO4)cc(OC)c1OC(=O)c1cc([N+](=O)[O-])cc([N+](=O)[O-])c1`, the mortality at 1000 µg/mL in the test on Mythimna separata [1] was found to be 22.2%; with Mythimna separata [2] it was 14.2%; in the test on Mythimna separata [3], 25%.

As for `CC(=O)O[C@@H]1C[C@H](O)[C@@]23CO[C@@H](O)[C@]1(C)[C@@H]2C[C@@H](O)[C@]1(C)[C@@H]3C(=O)[C@H](OC(C)=O)[C@@]2(C)[C@H](c3ccoc3)C[C@H]3O[C@]321` [TOOSENDANIN], the mortality at 1000 µg/mL stood at 40.7% in the test with Mythimna separata [1], 21.4% in the test with Mythimna separata [2] and 35.7% in the test on Mythimna separata [3].

As to `COc1cc([C@@H]2c3cc4c(cc3C[C@H]3COC(=O)[C@@H]32)OCO4)cc(OC)c1OC(=O)c1cccc(C)c1`, the mortality at 1000 µg/mL in the test with Mythimna separata [1] came to 40.7%; in the test with Mythimna separata [2], 17.8%; in the test on Mythimna separata [3] it was 25%.

On to `COc1cc([C@@H]2c3cc4c(cc3C[C@H]3COC(=O)[C@@H]32)OCO4)cc(OC)c1OC(=O)c1ccc(Cl)cc1`, for which the results for the mortality at 1000 µg/mL in the test with Mythimna separata [1], with Mythimna separata [2] and with Mythimna separata [3] were 29.6%, 0% and 14.2%, respectively.

In the case of `COc1cc([C@@H]2c3cc4c(cc3C[C@H]3COC(=O)[C@@H]32)OCO4)cc(OC)c1OC(=O)/C=C/c1ccccc1`, the mortality at 1000 µg/mL in the test with Mythimna separata [1] worked out at 48.1%; with Mythimna separata [2], 10.7%; with Mythimna separata [3], 17.8%.

Turning to `COc1cc([C@@H]2c3cc4c(cc3C[C@H]3COC(=O)[C@@H]32)OCO4)cc(OC)c1OC(=O)Cc1ccccc1`, the results for the mortality at 1000 µg/mL with Mythimna separata [1], in the test with Mythimna separata [2] and with Mythimna separata [3] were 29.6%, 10.7% and 25%, respectively.

The values above are taken from ChEMBL document CHEMBL3046209, “Semisynthesis and quantitative structure-activity relationship (QSAR) study of novel aromatic esters of 4'-demethyl-4-deoxypodophyllotoxin as insecticidal agents” (2009).
